Test [1] addresses Muscarinic acetylcholine receptor. Kind of test: Dissociation constant estimated by Schild analysis for antimuscarinic activity in guinea pig bladder. It counts as protein assay, Cavia porcellus. A digest of the protocol:
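Longitudinal bladder strip (2 mm wide, urethra to apex) in PSS at 37 °C, with isometric recording. Tissue was equilibrated 30 min, and carbachol control curves were run as for ileum. Dose ratios (carbachol ED50 after/before antagonist) were taken at 3–4 antagonist concentrations, each tested 4–8 times. pA2 came from Schild plots with slope fixed at −1.0.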

The target is the same in test [2]. Nature of the test: Dissociation constant estimated by Schild analysis for antimuscarinic activity in guinea pig heart. Format: protein assay, Cavia porcellus. A digest of the protocol: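 Guinea pig heart preparation with carbachol as agonist and water as solvent for drugs. Dose ratios (carbachol ED50 with/without antagonist) were measured at 3–4 antagonist concentrations, 4–8 replicates each. Parallel untreated tissues monitored sensitivity drift. pA2 was estimated by Schild analysis with slope constrained to −1.0; means ± SE.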

Test [3] shares this target. Nature of the test: Dissociation constant estimated by Schild analysis for antimuscarinic activity for guinea pig ileum. Format: tissue-based, Cavia porcellus. A digest of the protocol:
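Terminal ileum segments (2 cm, taken about 5 cm from the ileocecal junction) in PSS at 37 °C, with isotonic recording. After 30 min equilibration, carbachol dose–response curves were run at 30-min intervals; the second served as control. Antagonist was applied for 30 min, then the carbachol curve repeated. Dose ratios were taken at 3–4 concentrations, n=4–8 each. pA2 came from Schild analysis, slope constrained to −1.0.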

The pA2 is a measure of antagonist potency on a negative log scale. Turning to `C[N+](C)(C)C[C@@H]1C[S+]([O-])[C@@](c2ccccc2)(C2CCCCC2)O1.[I-]` (mixture of isomers; form 1), the pA2 in test [1] is 5.83; in test [2] it was 5.93; in test [3], 5.93.

Turning to `C[N+](C)(C)C[C@@H]1C[S+]([O-])[C@@](c2ccccc2)(C2CCCCC2)O1.[I-]` (mixture of isomers; form 2), the pA2 in test [1] was 7.53; in test [2], 7.45; in test [3] it was 7.73.

For `C[N+](C)(C)C[C@@H]1C[S@@+]([O-])[C@](c2ccccc2)(C2CCCCC2)O1.[I-]` (racemic), the pA2 in test [1] is 5.89; in test [2], 5.96; in test [3], 6.05.

Regarding `C[N+](C)(C)C[C@@H]1C[S+]([O-])[C@@](c2ccccc2)(C2CCCCC2)O1.[I-]` (single isomer, unassigned; (+)-7), the pA2 in test [1] is reported as 7.73; in test [2], 7.69; in test [3], 7.84.

`C[N+](C)(C)C[C@@H]1C[S+]([O-])[C@@](c2ccccc2)(C2CCCCC2)O1.[I-]` (single isomer, unassigned; (+)-8): the pA2 in test [1] is 5.56; in test [2], 5.44; in test [3], 5.96.

With `C[N+](C)(C)C[C@@H]1C[S+]([O-])[C@@](c2ccccc2)(C2CCCCC2)O1.[I-]` (single isomer, unassigned; (-)-7), the pA2 is recorded as 5.49 in test [1], 5.37 in test [2] and 5.52 in test [3].

For `C[N+](C)(C)C[C@@H]1C[S+]([O-])[C@@](c2ccccc2)(C2CCCCC2)O1.[I-]` (single isomer, unassigned; (-)-8), the pA2 in test [1] is on record as 6.07; in test [2] it was 6.01; in test [3] it was 6.17.

As for `C[N+](C)(C)C[C@@H]1C[S@@+]([O-])[C@](c2ccccc2)(C2CCCCC2)O1.[I-]` (stereo in doubt; (+)-3), the pA2 is listed as 5.94 in test [1], 5.54 in test [2] and 6.07 in test [3].

`C[N+](C)(C)C[C@@H]1C[S@+]([O-])[C@](c2ccccc2)(C2CCCCC2)O1.[I-]` (stereo in doubt; (+)-4): the pA2 in test [1] is given as 7.19; in test [2], 6.8; in test [3] it was 7.19.

Take `C[N+](C)(C)C[C@@H]1C[S@+]([O-])[C@](c2ccccc2)(C2CCCCC2)O1.[I-]` (stereo in doubt; (+\-)-4): the pA2 is reported as 6.96 in test [1], 6.53 in test [2] and 6.91 in test [3].

As to `C[N+](C)(C)C[C@@H]1C[S@@+]([O-])[C@](c2ccccc2)(C2CCCCC2)O1.[I-]` (stereo in doubt; (-)-3), the pA2 is on record as 5.88 in test [1], 6.24 in test [2] and 5.75 in test [3].

On to `C[N+](C)(C)C[C@@H]1C[S@+]([O-])[C@](c2ccccc2)(C2CCCCC2)O1.[I-]` (stereo in doubt; (-)-4), for which the pA2 is reported as 5.52 in test [1], 5.48 in test [2] and 5.55 in test [3].

The record behind these values is ChEMBL document CHEMBL1124347, “Enantioselectivity of muscarinic antagonists. Isomeric 2-cyclohexyl-2-phenyl-5-[(dimethylamino)methyl]-1,3-oxathiolane 3-oxide methiodides” (J Med Chem, 1989).
